# Only some compounds are listed: those with a hit (about 2.6% of all), similar ones and a draw of the others.
# SIAE inh = blocks human sialic acid acetylesterase; Q9HAT2; SIAE FP-Rh probe binding, fluorescence polarization; inhibition, % at 9.66 µM; 370,000 compounds, 0.69% hits;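 active means inhibition above a cutoff: mean of compounds within the control limits plus 3 SD of those, cut at about 17% in these data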;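 further: 0% = plate median of compound wells and 100% = probe without SIAE protein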
# PRMT1 FP inh = PRMT1 (human) inhibition, primary screen; Q99873; recombinant PRMT1, activity-based probe fluorescence polarization; inhibition, % at 2.79 µM; 370,000 compounds, 1.3% hits; AID 652257;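 active means inhibition above about 21% made by adding two undisclosed values, limit read from the data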
# ABHD4 inh = ABHD4 (mouse) inhibition, primary FP screen. Q8VD66. purified mABHD4, FP-Rh probe fluorescence polarization. inhibition, % at 8.92 µM. 370,000 compounds, 0.54% hits. AID 720543;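 active means inhibition exceeding the mean over every tested compound plus 3 SD, cut at about 30% in these data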;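 further: 0% = plate median of compound wells and 100% = S159A mutant with DMSO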
# Target sequence (Q8VD66 whole entry, looked up): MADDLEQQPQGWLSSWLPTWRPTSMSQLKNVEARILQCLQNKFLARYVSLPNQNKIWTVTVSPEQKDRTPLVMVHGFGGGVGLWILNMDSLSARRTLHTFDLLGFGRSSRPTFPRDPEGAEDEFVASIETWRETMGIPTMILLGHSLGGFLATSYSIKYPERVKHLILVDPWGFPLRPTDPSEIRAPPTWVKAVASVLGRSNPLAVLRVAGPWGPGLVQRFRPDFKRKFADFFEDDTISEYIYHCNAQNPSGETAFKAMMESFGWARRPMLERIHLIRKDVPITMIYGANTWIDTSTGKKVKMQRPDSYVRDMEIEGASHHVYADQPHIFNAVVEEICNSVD
#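 Material: mouse ABHD4 enzyme, wild type; Benchmarks: S159A mutant high control, sample median low control; Buffer or medium: HEPES pH 7.0, NaCl, Pluronic buffer; Signal: fluorescence polarization; Read-out: percent inhibition of probe binding, normalized to plate controls; Timing: pre-incubation 45 min, probe exposure 60 min, at 25 °C; Dosing: 8.92 µM, single dose.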
# HTRA1 inhibitor = blocks human HTRA1 serine peptidase. recombinant HTRA1, FP-rhodamine activity-based probe, fluorescence polarization. inhibition, % at 5.96 µM. 340,000 compounds, 0.5% hits; in the data active means inhibition above about 36%;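 further: 0% = enzyme with DMSO and 100% = wells lacking enzyme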
# TCR-CD3 inh = human TCR-CD3 binding inhibition | 360,000 compounds, 0.37% hits | TAMRA-labeled TCR probe fluorescence, biochemical | inhibition, % at 9.4 µM; in the data active means inhibition above about 19%;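 further: recombinant mutant TCR 2C K166C tagged with TAMRA read by polarization; 0% = receptor in buffer alone and 100% = receptor with positive control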
# SIAE inh conf = human SIAE inhibition, confirmation. shares compounds with SIAE inh. SIAE FP-Rh activity-based probe, fluorescence polarization. inhibition, % at 9.66 µM. 2,300 compounds, 13% hits;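 active means mean inhibition of the replicates above the hit cutoff set in the primary screen, cut at about 17% in these data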;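 further: 0% = SIAE with DMSO and probe and 100% = probe without SIAE; inhibitors lower polarization as more probe stays unbound to SIAE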
# Starred values were filed as active, the others as inactive; x = no result given.
SMILES,SIAE inh,PRMT1 FP inh,ABHD4 inh,HTRA1 inhibitor,TCR-CD3 inh,SIAE inh conf
COC(=O)C1CN(Cc2cn(Cc3ccc(F)cc3)nn2)CCS(=O)(=O)N1Cc1ccc(C)cc1 (stereo not given),2,-2,3,x,x,x
C=CCNC(=O)CN(C(=O)Cc1ccc(Cl)nc1)c1cccc(Br)c1,-5,-3,4,x,x,x
N#Cc1c(NC(=O)c2ccccc2)sc2c1CCCCC2,-5,-1,-15,-5,0,x
COC(=O)c1ccccc1S(=O)(=O)NC(=O)[C@H]1O[C@@H](n2ccc(=O)[nH]c2=O)[C@H](O)[C@@H]1O,74*,-1,-5,x,9,73*
CC(NC(=O)c1ccccc1)C(=O)N/N=C/c1ccco1 (stereo not given),18*,1,-3,1,-5,-1
COc1ccccc1NC(=O)Nc1nc(C(N)Cc2ccc(C(F)(F)F)cc2)cs1 (stereo not given),-1,-9,-4,x,-9,x
CCCN1CCS(=O)(=O)N(Cc2cn(Cc3ccc(Cl)cc3)nn2)C(C(=O)OC)C1 (stereo not given),-2,0,-1,x,x,x
COc1ccc(OC)c(Nc2nc(-c3cccs3)cs2)c1,20*,3,27,10,0,2
Cc1ccc(S(=O)(=O)N2CCOC23CCN(S(=O)(=O)c2cccs2)CC3)cc1,18*,0,3,3,-5,4
COCCCn1cc(CN2CC=CS2(=O)=O)nn1,1,9,-5,x,x,x
C#CCN1C(=O)[C@]2(NCCc3c2[nH]c2ccc(OC)cc32)c2cc(F)ccc21,0,0,4,x,x,x
O=C1Nc2ccc(Br)cc2/C1=C/C(=O)c1ccc2c(c1)OCO2,19*,4,7,-27,10,2
CCOc1ccc(CCNC(=O)c2cc(-c3ccccc3)c(N3CCOCC3)s2)cc1OC,-2,4,1,x,x,x
Cc1[nH]c2ccccc2c1CC(=O)Nc1ccc(Nc2ccncc2)cc1,34*,-6,3,x,-1,25*
Nc1ncnc2c1ncn2[C@@H]1O[C@H](C(=O)NCc2ccc3c(c2)OCO3)[C@@H](O)[C@H]1O,71*,1,9,x,4,76*
COc1ccc(CCC(=O)N2CCCC(Nc3ccc(C)c(C)c3)C2)cc1OC (stereo not given),17*,-3,1,-5,-2,5
Oc1oc(-c2ccco2)nc1C=Nc1cccc(Cl)c1,1,-2,18,-5,5,x
CCN(CC)CCCN(C(=O)c1ccc(F)cc1)c1nc(-c2ccc(OC)cc2)cs1,24*,-4,2,-2,0,4
COC(=O)CSc1nnc(NC(=O)c2ccc3c(c2)OCO3)s1,19*,-1,0,7,18,-2
Cc1cc(C)cc(C(=O)NC(CC(N)=O)c2ccc(N3CCN(c4ccccc4)CC3)c([N+](=O)[O-])c2)c1 (stereo not given),21*,-3,-3,-2,-4,6
Cc1ccc(SCC(=O)OCC(=O)N(CCC#N)c2ccccc2)cc1C,29*,5,4,-2,-6,5
COc1ccc(C(=O)Nc2ccc(N3CCOCC3)cc2)cc1S(=O)(=O)NC1CCCC1,17*,1,2,4,-3,-6
COc1ccccc1-n1c(C)nc2cc(C(=O)O)ccc21,17*,1,0,10,8,-2
C=CCN1C(=O)[C@@H](CC(=O)N2CCCCC2)[C@]2(C(=O)OCC)CCCCC/C=C/12,0,-2,4,x,x,x
S=c1nc(-c2ccccc2Cl)[nH][nH]1,4,6,3,-1,4,x
CN1C2=N[C@H](c3cccc(C(F)(F)F)c3)CC(=O)N2/C(=C\c2ccccc2)[C@H]1c1ccccc1,1,-3,-2,x,x,x
CCOC(=O)COn1c(=O)c(-c2ccc(Br)cc2)[n+]([O-])c2ccccc21,17*,-5,-5,3,-4,-1
CN(CCO)c1ccc2c(c1)Oc1ccccc1CN(Cc1cn(Cc3ccccc3C(F)(F)F)nn1)S2(=O)=O,1,0,-3,x,x,x
O=C(NCc1ccccn1)C(=O)NCC1OCCN1S(=O)(=O)c1ccc(F)cc1 (stereo not given),19*,-4,0,4,0,4
O=C(O)/C=C/c1cn(Cc2ccccc2)nc1-c1ccccc1,19*,-2,-3,3,2,2

# Compound activity deposited in PubChem by The Scripps Research Institute Molecular Screening Center.
